Most compounds without a hit are left out; they make up all but 2.4% or so of the library.
GASC-1 inh = human JMJD2C demethylase inhibition; inhibition, % at 2.35 µM; hit rate 0.069% among 330,000; GST-JMJD2C(1-420) H3K9me3 demethylation, DELFIA europium;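 active = more than half of a compound's replicate wells show inhibition beyond 50%, single wells judged on their own value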;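 note: signal counts dimethyl H3K9 product captured on neutravidin plate; 0% = median of DMSO wells and 100% = 0.3 times that DMSO median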
SIAE inh = human SIAE inhibition, primary screen; Q9HAT2; SIAE FP-Rh probe binding, fluorescence polarization; inhibition, % at 9.66 µM; hit rate 0.69% among 370,000; AID 1053197;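 active = inhibition above a cutoff: mean of compounds within the control limits plus 3 SD of those, cut at about 17% in these data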;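 note: 0% = plate median of compound wells and 100% = probe without SIAE protein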
HTRA1 inh = HTRA1 (human) protease inhibition; Q92743; recombinant HTRA1, FP-rhodamine activity-based probe, fluorescence polarization; inhibition, % at 5.96 µM; hit rate 0.5% among 340,000; AID 504803; in the data active = inhibition above about 36%;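 note: 0% = enzyme with DMSO and 100% = wells lacking enzyme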
ABHD4 inh = inhibitors of mouse ABHD4. AID 720543. inhibition, % at 8.92 µM. hit rate 0.54% among 370,000. purified mABHD4, FP-Rh probe fluorescence polarization. Q8VD66;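 active = inhibition exceeding the mean over every tested compound plus 3 SD, cut at about 30% in these data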;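 note: 0% = plate median of compound wells and 100% = S159A mutant with DMSO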
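Assay system: wild-type mouse ABHD4 protein; compound: single nominal dose of 8.92 µM, 0.89% DMSO final; schedule: 45 min + 60 min at 25 °C; measured by: FP readout, ex 525 nm / em 598 nm; evaluation: % inhibition of FP-Rh probe binding versus controls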
PRMT1 FP inh = inhibitors of human PRMT1; Q99873; recombinant PRMT1, activity-based probe fluorescence polarization; inhibition, % at 2.79 µM; hit rate 1.3% among 370,000;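 active = inhibition above about 21% made by adding two undisclosed values, limit read from the data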
Target sequence (Q99873 whole entry, looked up): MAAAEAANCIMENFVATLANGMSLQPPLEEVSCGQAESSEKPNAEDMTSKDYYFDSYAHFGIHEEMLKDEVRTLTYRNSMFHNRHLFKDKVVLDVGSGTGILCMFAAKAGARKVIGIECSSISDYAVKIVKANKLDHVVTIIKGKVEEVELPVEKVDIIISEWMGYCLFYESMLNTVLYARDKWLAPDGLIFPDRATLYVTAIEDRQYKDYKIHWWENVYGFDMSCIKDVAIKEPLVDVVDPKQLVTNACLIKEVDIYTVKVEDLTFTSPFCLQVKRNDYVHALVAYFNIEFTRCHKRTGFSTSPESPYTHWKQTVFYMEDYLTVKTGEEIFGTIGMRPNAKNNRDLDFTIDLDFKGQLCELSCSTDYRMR
PRMT1 inh conf = confirmation of human PRMT1 inhibitors | AID 687036 | hit rate 42% among 3,300 | inhibition, % at 2.79 µM | shares compounds with PRMT1 FP inh | recombinant His-PRMT1, activity-based probe fluorescence polarization;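 active = mean inhibition across replicates above the hit cutoff derived for the earlier primary screen, cut at about 22% in these data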
An asterisk follows results filed as active; nt = no result given.

SMILES | GASC-1 inh | SIAE inh | HTRA1 inh | ABHD4 inh | PRMT1 FP inh | PRMT1 inh conf
COc1cccc(/C=C/C(=O)c2ccc(NC3=NCCCS3)cc2)c1 | 3 | 5 | -30 | 14 | 1 | nt
COC(=O)[C@@]12C[C@@H](CC(=O)NCc3cccc4ccccc34)C(=O)N(Cc3ccco3)C1=CCC(C)(C)C2 | nt | -1 | nt | -6 | -3 | nt
Cc1ccc(N2C(=O)C3C4C=CC(C4)C3C2=O)cc1 (stereo not drawn) | 9 | 0 | -5 | -1 | -2 | nt
O=C(O)Cn1cc(/C=N/Nc2ccc([N+](=O)[O-])cn2)c2ccccc21 | 0 | -3 | 7 | 7 | 28* | 6
O=C1CCCCC1Nc1ccc([N+](=O)[O-])cc1 (stereo not drawn) | nt | -4 | 5 | 2 | 0 | nt
CCOc1ccc(N=Nc2ccc(O)c3ncccc23)cc1 | 5 | 10 | 36 | 14 | -1 | nt
Cn1cc(C(=O)Nc2ccc(F)c(Cl)c2)cn1 | 3 | 4 | 2 | 5 | -2 | nt
CCN(CC)c1ccc(/C=N/NC(=O)c2cccc(S(=O)(=O)Nc3ccccc3OC)c2)cc1 | -2 | 11 | 6 | -8 | 3 | nt
CC(=O)Nc1ccc2c(=O)n(-c3ccccc3)sc2c1 | nt | 8 | -1 | 3 | 86* | 91*
CN(c1ncc(C(F)(F)F)cc1Cl)N1C(=O)C2ONC3(C(=O)CC(C)(C)CC3=O)C2C1=O (stereo not drawn) | -11 | 7 | -2 | -12 | 72* | -7
C[C@@H]1CCN(C2CC2)S(=O)(=O)c2c(cccc2N2CCC[C@H]2CO)O1 | nt | -2 | nt | 1 | -9 | nt
CC(C)Oc1cccc(-c2n[nH]c(=S)n2N=Cc2ccc(O)cc2O)c1 | nt | -2 | nt | 13 | 37* | 18
Cc1ccccc1CC(=O)NCCN1CCOCC1 | 146 | 2 | 0 | 3 | 1 | nt
COc1ccccc1C1C2=C(N=c3s/c(=C/c4cccc(OCC(=O)O)c4)c(=O)n31)c1ccccc1CC2 (stereo not drawn) | 13 | -20 | -51 | -18 | 56* | 22*
CCOc1ccccc1N(CC(=O)N1CCN(Cc2ccccc2)CC1)S(=O)(=O)c1ccccc1 | nt | 11 | -9 | 4 | -1 | nt
CCOC(=O)c1ccc(NC(=O)c2c(NC(=O)CCC(=O)O)sc3c2CCCCC3)cc1 | 0 | -5 | nt | 2 | 44* | 5
O=c1ccnc(SCn2nnc3ccccc3c2=O)[nH]1 | -5 | -1 | -1 | -6 | 44* | 0
C=CC(=O)Nc1cccc(CN2C(=O)N(c3cc(OC)cc(OC)c3)Cc3cnc(NCCCCN(CC)CC)nc32)c1 | nt | nt | 5 | nt | nt | nt
CCOC(=O)CNC(c1ccccc1)c1cc(Br)ccc1NC(=O)CCN1CCOCC1 (stereo not drawn) | -18 | 3 | -31 | 11 | 37* | 0
O=C(CCN1CCCC1Cc1ccccc1)c1ccc2c(c1)OCCO2 (stereo not drawn) | 4 | -5 | 0 | -5 | 37* | 40*
CC(=O)Nc1ccc(SC(Sc2ccc(NC(C)=O)cc2)c2ccccc2)cc1 | nt | -17 | -40 | -40 | 29* | 22*
CC(=O)Nc1ccc(SCC(=O)NCC2(N3CCCCC3)CCCCC2)cc1 | 5 | -1 | -1 | 1 | 41* | 37*
CCc1cc2cc(C)c(C)cc2nc1SCC(=O)NNC(=O)c1ccco1 | 0 | -4 | -9 | -14 | 29* | -2
O=C(NCc1ccccc1)C1CCN(c2nc(-c3ccc(Br)cc3)cs2)CC1 | nt | -3 | nt | -4 | 10 | nt
Cn1c(SCC(=O)Nc2ccc(C(=O)O)cc2)nnc1-c1ccccn1 | nt | -3 | nt | -1 | 2 | nt
SMILES | GASC-1 inh | SIAE inh | HTRA1 inh | ABHD4 inh | PRMT1 FP inh | PRMT1 inh conf
COc1ccccc1NC(=O)c1cc(=O)[nH]c2ccccc12 | -5 | 4 | 5 | 5 | 25* | 6
CCC(CO)Oc1cc(NCc2ccccc2)c2ncn(C(C)C)c2c1 (stereo not drawn) | -2 | 0 | 21 | 7 | 1 | nt
CCN(CC)C(=O)CSc1nnc(-c2ccc(C(C)(C)C)cc2)n1-c1ccc(Cl)cc1 | nt | 3 | nt | 0 | -6 | nt
CCN(CC(=O)Nc1ccc(NC(C)=O)cc1)C(=O)/C=C/c1ccccc1 | 2 | -6 | 4 | -1 | -8 | nt
Brc1ccc(C2NCCS2)cc1 (stereo not drawn) | -11 | 1 | -5 | 2 | 32* | 7
Cc1cccc(NC(=O)C(NS(=O)(=O)c2ccc3c(c2)CCC(=O)N3)c2ccccc2)n1 (stereo not drawn) | -2 | 6 | -13 | 6 | 47* | 48*
COc1ccc(/C=N/Nc2cc(C)nc3c(C)cccc23)cc1 | -4 | -4 | -22 | 9 | -5 | nt
COc1ccc(/C(C)=N\NC(=O)c2ccco2)cc1 | nt | -2 | nt | 3 | 3 | nt
Cc1snc(SCC(=O)c2ccc([N+](=O)[O-])cc2)c1C#N | nt | 11 | 12 | 16 | 47* | 53*
Cc1ccc(S(=O)(=O)N2CCN(C(=O)CN3CCN(c4ccc(O)cc4)CC3)CC2)cc1 | nt | 10 | 12 | 14 | 34* | 7
O=C1CC(Sc2ncccn2)C(=O)N1c1ccccc1 (stereo not drawn) | -16 | 1 | -4 | -4 | 12 | nt
C=CCN1[C@H](C#N)[C@@H](c2ccc(C#Cc3cccnc3)cc2)[C@H]1CO | nt | 6 | nt | 3 | 5 | nt
CCOC(=O)C1=C(C)N=c2s/c(=C/c3cccc([N+](=O)[O-])c3O)c(=O)n2C1c1cc(OC)c(OC)c(OC)c1 (stereo not drawn) | 0 | 3 | 0 | 21 | 44* | 40*
Cc1ccc(N/C=C2/Sc3ccccc3NC2=O)cc1 | 4 | 2 | 4 | -3 | 31* | 10
O=C(Cc1ccc(S(=O)(=O)N2CCOCC2)s1)Nc1ccc2c(c1)CCC2 | 1 | -7 | -14 | -14 | 1 | nt
Cc1ccc(-c2cc(-c3ccc(Cl)cc3)c(C#N)c(N)n2)o1 | -6 | -2 | 14 | 5 | 42* | 63*
CCSc1nnc(N2C(=O)C(O)=C(C(=O)c3ccco3)C2c2cccc(OC)c2)s1 (stereo not drawn) | -2 | -5 | -5 | -10 | 31* | 17
CCN1CCN(C(=S)c2ccc(Cl)c(Cl)c2)CC1 | -7 | 2 | -6 | -2 | 63* | 49*
Cc1onc(-c2c(F)cccc2Cl)c1C(=O)OCC(=O)Nc1cccc(S(=O)(=O)N(C)C)c1 | nt | -18 | -16 | -6 | 3 | nt
O=C1CCCCCCC1Sc1ccccc1[N+](=O)[O-] (stereo not drawn) | 2 | 2 | -3 | -4 | 30* | 9
CN(Cc1ccccc1)C(=O)c1[nH]cnc1C(=O)Nc1ccc(Br)cc1F | nt | -7 | -24 | -12 | 2 | nt
COC(=O)[C@H](C(C)C)N1CCc2nnn(CC3CCCCC3)c2-c2ccccc2S1(=O)=O | nt | 1 | nt | 6 | 2 | nt
Cc1ccc(NC(=S)N2CCSC2c2cccs2)cc1 (stereo not drawn) | 1 | -2 | 2 | -1 | 60* | 10
COc1ccc(CCNC2CC(=O)N(CCc3ccccc3)C2=O)cc1OC (stereo not drawn) | -2 | 0 | 3 | 8 | 42* | -2
N#C/C(=C/c1cn(-c2ccccc2)nc1-c1cccc(S(=O)(=O)N2CCCC2)c1)C(=O)NCc1ccco1 | -4 | -20 | -38 | -12 | 6 | nt
